According to ChEMBL document CHEMBL1135408, “Design and synthesis of novel 5-substituted acyclic pyrimidine nucleosides as potent and selective inhibitors of hepatitis B virus” (J Med Chem, 2002):
In brackets after ≈: the same amount, converted by molar mass.

Assays:
[1] = test system: Anas sp.; assay: Concentration required to reduce the viral DNA in infected cells to 50% of untreated infected controls of Hepatitis B virus in primary duck hepatocyte (DHBV) cultures; assay type: functional
Summary of the method: (§1)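 Primary hepatocytes from 9–14 day old ducklings persistently infected with DHBV, in L-15 with 5% FBS plus antibiotics. Compound was serially diluted and added in triplicate from day 2, with medium changed every second day to day 12; cells were harvested day 14. Viral DNA was measured by 32P-probe dot-blot and phosphorimaging, and EC50 was taken as 50% reduction versus untreated infected cells.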

[2] = test system: Vero; assay: Cytotoxic concentration required to reduce the viability of Vero cells as determined by MTT assay; assay type: functional; settings: Chlorocebus sabaeus
Summary of the method: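 Vero cells were seeded at 2.5 × 10^4 per well and attached for 6–8 h. They were then exposed for 3 days at 37 °C to 200–1.5 µg/mL, with a DMSO control. MTT was added for 4 h, solubilized overnight, and absorbance read at 560–650 nm. CC50 is 50% viability of untreated control.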

[3] = Concentration required to reduce the proliferation of PHA stimulated human peripheral blood T lymphocytes to 50% of untreated PHA stimulated control; assay type: functional
Summary of the method: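 Nylon-wool-enriched T cells from normal donor buffy coats, 2 × 10^5 per well in serum-free AIM V, were stimulated with PHA at 1 µg/mL final. Compounds from DMSO stock were tested in triplicate from 50 µg/mL in serial dilutions. After 3–4 days at 37 °C, cells were pulsed with [3H]thymidine 1 µCi/well for 18 h and counted by scintillation. Counts were compared with DMSO-matched PHA controls.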

[4] = test system: Anas sp.; assay: In vitro antiviral activity against Hepatitis B virus in primary duck hepatocyte (DHBV) cultures and expressed as percent inhibition of viral DNA at 10 ug/mL; assay type: functional
Summary of the method: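 DHBV-infected primary duck hepatocytes in L-15 with 5% FBS were treated at 10 µg/mL final in triplicate from day 2 to day 12, with medium changed every second day, and harvested day 14. DNA was extracted and dot-blot hybridized with a 32P DHBV probe, then quantified by phosphorimaging. % inhibition = (untreated − treated)×100/untreated, averaged over triplicates.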

[5] = test system: Daudi; assay: Concentration required to reduce the proliferation of Daudi cells to 50% of untreated controls; assay type: functional, cell-based; settings: Homo sapiens
Summary of the method: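 Daudi cells were grown in suspension, so no trypsin detachment was used. CC50 is the concentration reducing proliferation to 50% of untreated controls.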

[6] = test system: HFF; assay: Concentration required to reduce the proliferation of HFF (human foreskin fibroblasts) cells to 50% of untreated controls; assay type: functional, cell-based
[7] = test system: HFF; assay: Cytotoxic concentration required to reduce the uptake of neutral red stain by uninfected cell monolayers to 50% of untreated uninfected human foreskin fibroblasts (HFF); assay type: functional
Summary of the method: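 Neutral red uptake was measured in uninfected human foreskin fibroblast monolayers after 7 days of exposure. CC50 is 50% of untreated uninfected cells; ">" means 50% was not reached at the highest concentration tested.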

[8] = test system: Anas sp.; assay: Concentration required to reduce the viral DNA in infected cells to 50% of untreated infected controls of Hepatitis B virus in primary duck hepatocyte (DHBV) cultures.; assay type: functional, organism-based; summary of the method: as §1

Compound | EC50 [1] | CC50 [2] | IC50 [3] | inhibition at 10 µg/mL [4] | IC50 [5] | IC50 [6] | CC50 [7] | EC50 [8]
CC(N=[N+]=[N-])c1cn(COCCO)c(=O)[nH]c1=O (stereo not given) | > 10 µg/mL | – | – | – | – | – | – | –
CC(N=[N+]=[N-])c1cn(CCC(CO)CO)c(=O)[nH]c1=O (stereo not given) | 0.1 µg/mL (≈ 0.353 µM) | – | – | – | – | – | – | –
C=C(N=[N+]=[N-])c1cn(COCCO)c(=O)[nH]c1=O | 0.01 µg/mL (≈ 0.0395 µM) | > 100 µg/mL | > 50 µg/mL | 84% | > 50 µg/mL | > 100 µg/mL | > 100 µg/mL | –
C=C(N=[N+]=[N-])c1cn(CCC(CO)CO)c(=O)[nH]c1=O | 0.01 µg/mL (≈ 0.0356 µM) | > 200 µg/mL | > 50 µg/mL | 93% | > 50 µg/mL | > 100 µg/mL | > 100 µg/mL | –
C=C(N=[N+]=[N-])c1cn(COC(CO)CO)c(=O)[nH]c1=O | 0.01 µg/mL (≈ 0.0353 µM) | > 200 µg/mL | > 50 µg/mL | 86% | > 50 µg/mL | 100 µg/mL (≈ 353 µM) | > 100 µg/mL | –
CC(N=[N+]=[N-])c1cn(COC(CO)CO)c(=O)[nH]c1=O (stereo not given) | 1 µg/mL (≈ 3.51 µM) | – | – | – | – | – | – | –
Nc1nc2c(ncn2COC(CO)CO)c(=O)[nH]1 [GANCICLOVIR] | 1.5 µg/mL (≈ 5.88 µM) | – | – | – | – | – | – | –
Nc1ccn([C@@H]2CS[C@H](CO)O2)c(=O)n1 [LAMIVUDINE] | 0.01 µg/mL (≈ 0.0436 µM) | > 100 µg/mL | > 50 µg/mL | 96% | – | – | – | –
Nc1nc(O)c2ncn(CCC(CO)CO)c2n1 [PENCICLOVIR] | – | – | – | – | – | – | – | 0.3 µg/mL (≈ 1.18 µM)
